Measured values published in ChEMBL document CHEMBL1124902, “Hydroxyperfluoroazobenzenes: novel inhibitors of enzymes of androgen biosynthesis” (J Med Chem, 1990).

Key:
[1] = target: T1, Steroid 17-alpha-hydroxylase/17,20 lyase (Rattus norvegicus, UniProt P11715); experiment: Inhibition of 17-alpha-hydroxylase/17,20 lyase from rat testes microsomal preparation; type: microsomes, Testis
T1 sequence (P11715 whole entry): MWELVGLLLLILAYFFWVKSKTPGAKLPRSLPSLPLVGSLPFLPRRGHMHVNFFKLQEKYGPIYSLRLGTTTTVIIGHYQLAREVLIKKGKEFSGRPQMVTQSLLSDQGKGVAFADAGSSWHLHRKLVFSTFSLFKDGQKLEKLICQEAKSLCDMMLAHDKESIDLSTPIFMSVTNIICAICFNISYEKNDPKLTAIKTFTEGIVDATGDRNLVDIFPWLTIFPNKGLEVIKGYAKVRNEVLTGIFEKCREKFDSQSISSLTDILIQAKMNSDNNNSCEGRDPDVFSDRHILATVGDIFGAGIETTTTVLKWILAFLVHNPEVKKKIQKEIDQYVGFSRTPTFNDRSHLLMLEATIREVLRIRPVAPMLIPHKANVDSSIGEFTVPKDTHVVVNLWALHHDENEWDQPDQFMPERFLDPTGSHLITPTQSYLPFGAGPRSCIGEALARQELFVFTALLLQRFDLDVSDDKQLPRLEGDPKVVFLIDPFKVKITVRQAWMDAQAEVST
Method in brief: (§1)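 Rat testis microsomes as enzyme source. The assay contained 1 μM [³H]progesterone, 250 μM NADPH, a glucose-6-phosphate/G6P dehydrogenase regenerating system, 1 mM MgCl₂, 0.1 mM EDTA and 0.1 mM DTT in 50 mM sodium phosphate at pH 7.4, with 5% ethanol vehicle. Incubation ran 10 min at 37 °C. Substrate, 17α-OH-progesterone and product were quantified, giving separate hydroxylase and lyase steps. Each point was run in triplicate at ≥3 concentrations, and IC50 was taken from a Dixon linear regression.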

[2] = target: T2, Steroid 5-alpha-reductase (Rattus norvegicus, UniProt P24008+P31214); experiment: Inhibition of rat testosterone-5 alpha-reductase activity at pH 6.6 from rat; type: protein assay
T2 sequence (P24008 whole entry): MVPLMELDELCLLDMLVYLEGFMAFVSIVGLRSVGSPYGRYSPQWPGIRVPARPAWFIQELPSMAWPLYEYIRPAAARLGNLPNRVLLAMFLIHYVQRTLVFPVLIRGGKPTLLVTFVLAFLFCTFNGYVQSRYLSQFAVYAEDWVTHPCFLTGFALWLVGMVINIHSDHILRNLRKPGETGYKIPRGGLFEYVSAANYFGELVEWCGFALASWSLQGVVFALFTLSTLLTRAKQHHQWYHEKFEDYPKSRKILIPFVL
T2 sequence (P31214 whole entry): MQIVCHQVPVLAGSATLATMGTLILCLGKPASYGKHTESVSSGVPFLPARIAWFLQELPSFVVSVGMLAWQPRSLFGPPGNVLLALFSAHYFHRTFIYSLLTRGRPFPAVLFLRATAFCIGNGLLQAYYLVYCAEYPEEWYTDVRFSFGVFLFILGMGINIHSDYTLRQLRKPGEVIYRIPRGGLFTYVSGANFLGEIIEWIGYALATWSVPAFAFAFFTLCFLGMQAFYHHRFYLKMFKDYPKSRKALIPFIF
Method in brief: (§2)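 Crude nuclear fraction (ca. 1.5 mg) from adult Wistar rat ventral prostate, in 50 mM potassium phosphate. The substrate was 5 μM testosterone with 4-[¹⁴C]testosterone, plus 1 mM NADPH and 1 mM DTT. Incubation ran 30 min at 37 °C and was stopped with ethyl acetate/HgCl₂. [¹⁴C]DHT was measured by TLC radioscan. Inhibitors were added in 2% DMSO at 1, 2, 5, 10 and 20 μM, with assays in duplicate.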

[3] = target: T1, Steroid 17-alpha-hydroxylase/17,20 lyase; experiment: Percent inhibition of Steroid 17-alpha-hydroxylase/17,20 lyase of rat testes microsomes at 100 uM
[4] = target: T1, Steroid 17-alpha-hydroxylase/17,20 lyase; experiment: Inhibition of Steroid 17-alpha-hydroxylase/17,20 lyase from rat testes microsomal preparation; method in brief: as §1
[5] = target: T2, Steroid 5-alpha-reductase; experiment: Inhibition of Testosterone-5 alpha-reductase activity at pH 7.4 from rat; type: protein assay; method in brief: as §2
[6] = target: T2, Steroid 5-alpha-reductase; experiment: Binding constant of Testosterone-5 alpha-reductase activity at pH 7.4; type: protein assay
[7] = target: T1, Steroid 17-alpha-hydroxylase/17,20 lyase; experiment: Percent inhibition of Steroid 17-alpha-hydroxylase/17,20 lyase from rat testes microsomes at 100 uM
[8] = target: T1, Steroid 17-alpha-hydroxylase/17,20 lyase; experiment: Percent inhibition of 17-alpha-hydroxylase/17,20 lyase of rat testes microsomes at 100 uM
[9] = target: T2, Steroid 5-alpha-reductase; experiment: Inhibition of Testosterone-5 alpha-reductase activity at pH 7.4 from rat; B = no inhibition at the highest concentration tested (20 uM); type: protein assay; method in brief: as §2
[10] = target: T2, Steroid 5-alpha-reductase; experiment: Inhibition of Testosterone-5 alpha-reductase activity at pH 6.6 from rat; B = no inhibition at the highest concentration tested (20 uM); type: protein assay; method in brief: as §2

IC50 [1] [µM] | IC50 [2] [µM] | inhibition at 100 µM [3] [%] | IC50 [4] [µM] | IC50 [5] [µM] | Ki [6] [µM] | inhibition at 100 µM [7] [%] | inhibition at 100 µM [8] [%] | IC50 [9] | IC50 [10] | SMILES
30 | 2 | 76 | 33 | 14 | 10 | 71 |  |  |  | Oc1c(F)c(F)c(/N=N/c2c(F)c(F)c(F)c(F)c2F)c(F)c1F
50 |  |  | 15 |  |  | 88 | 67 |  |  | Fc1c(F)c(F)c2c(c1F)N=Nc1c(F)c(F)c(F)c(F)c1O2
 | 0.79 |  |  | 5 | 4 | 14 | 15 |  |  | Oc1c(F)c(F)c(/N=N/c2c(F)c(F)c(O)c(F)c2F)c(F)c1F
 |  |  |  |  |  | 0 | 6 | No inhibition |  | Oc1ccc(/N=N/c2ccccc2)cc1
63 |  |  | 16 |  |  | 83 | 62 |  | No inhibition | Oc1c(F)c(F)c(F)c(F)c1/N=N/c1c(F)c(F)c(F)c(F)c1F
 |  |  |  |  |  | 0 | 4 | No inhibition |  | Fc1c(F)c(F)c(/N=N/c2c(F)c(F)c(F)c(F)c2F)c(F)c1F

SMILES | IC50 [1] [µM] | IC50 [2] [µM] | inhibition at 100 µM [3] [%] | IC50 [4] [µM] | IC50 [5] [µM] | Ki [6] [µM] | inhibition at 100 µM [7] [%] | inhibition at 100 µM [8] [%] | IC50 [9] | IC50 [10]
c1ccc(/N=N/c2ccccc2)cc1 [AZOBENZENE] |  |  |  |  |  |  | 0 | 0 | No inhibition | 
CC(=O)N1CCN(c2ccc(OCC3COC(Cn4ccnc4)(c4ccc(Cl)cc4Cl)O3)cc2)CC1 (stereo unspecified) [KETOCONAZOLE] | 6 |  |  | 11 |  |  | 48 | 62 |  | 
CC(=O)[C@H]1CC[C@H]2[C@@H]3CCC4=CC(=O)CC[C@]4(C)[C@H]3CC[C@]12C [PROGESTERONE] |  | 1.6 |  |  | 2.6 |  |  |  |  | 
